# Screens as filed in PubChem BioAssay.
# CHRM4 antagonist: human M4 muscarinic receptor antagonists, primary screen, CHO cells, Fluo-8 calcium fluorescence | Muscarinic acetylcholine receptor M4 (Homo sapiens), P08173 | hit rate 0.73% among 360,000 | inhibition, % at 3 µM | CHO-hM4 cells, ACh EC80;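 active = inhibition above its plate's cutoff, the mean inhibition of sample wells plus 3 SD, cut at about 27% in these data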;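 note: 0% = acetylcholine EC80 with DMSO and 100% = DMSO without agonist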
# Target sequence (P08173 whole entry, looked up): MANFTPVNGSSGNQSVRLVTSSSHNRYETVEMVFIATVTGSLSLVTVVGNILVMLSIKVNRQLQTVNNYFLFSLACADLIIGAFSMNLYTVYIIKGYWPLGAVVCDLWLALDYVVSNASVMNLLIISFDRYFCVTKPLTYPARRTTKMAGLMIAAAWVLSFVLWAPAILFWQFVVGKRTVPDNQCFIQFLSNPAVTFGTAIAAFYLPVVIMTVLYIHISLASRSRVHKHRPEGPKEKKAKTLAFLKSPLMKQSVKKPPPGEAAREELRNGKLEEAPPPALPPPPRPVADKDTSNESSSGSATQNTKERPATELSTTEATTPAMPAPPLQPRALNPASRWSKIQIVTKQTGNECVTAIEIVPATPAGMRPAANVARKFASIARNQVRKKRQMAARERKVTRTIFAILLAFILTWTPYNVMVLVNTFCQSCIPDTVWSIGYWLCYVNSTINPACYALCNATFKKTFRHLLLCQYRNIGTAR
# CHRM5 PAM: human M5 muscarinic receptor positive allosteric modulators, primary screen, CHO-K1 cells, Fluo-8 calcium fluorescence; CHO-K1 hM5, ACh EC20 PAM; 0% = ACh EC20, 100% = ACh EC100; activation, % at 3 µM; hit rate 0.3% among 360,000; AID 624038, 2012;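 active = activation above the run cutoff, the mean activation of all test compounds plus 3 SD, cut at about 18% in these data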
#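 Test system: CHO-K1 hM5 cells / Doses: single-point, 3 µM nominal / Times: Post-acetylcholine fluorescence recording 140 s / Technique: Fluo-8 calcium fluorescence / Measure: Max/basal fluorescence ratio as % of EC20–EC100 ACh window / Benchmarks: low control EC20 acetylcholine (0%), high control EC100 acetylcholine (100%) / Replicates: one well per compound, no replicates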
# M5 ag: human M5 muscarinic receptor agonists, primary screen, CHO-K1 cells, Fluo-8 calcium fluorescence; activation, % at 3 µM; Muscarinic acetylcholine receptor M5 (Homo sapiens), P08912; hit rate 0.19% among 360,000; CHO-K1 hM5 cells; 0% DMSO wells, 100% maximal acetylcholine response;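 active = activation above the run's mean over test compounds plus 3 SD, cut at about 23% in these data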;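 note: signal is peak over basal fluorescence ratio across the kinetic read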
# M5 antag: human M5 muscarinic receptor antagonists, primary screen, CHO cells, Fluo-8 calcium fluorescence; inhibition, % at 3 µM; Muscarinic acetylcholine receptor M5 (Homo sapiens), P08912; hit rate 0.59% among 360,000; CHO-hM5 cells, ACh EC80;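 active = inhibition above a per-plate cutoff, the mean of that plate's test compounds plus 3 SD, cut at about 27% in these data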;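 note: 0% = acetylcholine EC80 with DMSO and 100% = DMSO without agonist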
# CHRM4 agonist: human M4 muscarinic receptor agonists, primary screen, CHO-K1 cells, Fluo-8 calcium fluorescence; Muscarinic acetylcholine receptor M4 (Homo sapiens), P08173; CHO-K1 hM4/Gqi5; vehicle 0%, full acetylcholine response 100%; AID 624127, 2012; activation, % at 3 µM; hit rate 0.14% among 360,000;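 active = activation above the run mean over all test wells plus 3 SD, cut at about 32% in these data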;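 note: peak over basal fluorescence ratio per well then scaled between controls; 0% = DMSO wells and 100% = acetylcholine at EC100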
# M4 PAM: human M4 muscarinic receptor positive allosteric modulators, primary screen, CHO-K1 cells, Fluo-8 calcium fluorescence. CHO-K1 hM4/Gqi5, ACh EC20; 0% = ACh EC20, 100% = maximal ACh. activation, % at 3 µM. hit rate 0.4% among 360,000;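 active = activation above its plate's cutoff, the mean activation of sample wells plus 3 SD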
# * hit, by the source's call. The list is not random: actives were taken first. Their share in the collection is about 1.8%.
SMILES,CHRM4 antagonist,CHRM5 PAM,M5 ag,M5 antag,CHRM4 agonist,M4 PAM
N#Cc1cnc(N)c(Br)c1,-8,-3,0,7,1,0
COc1ccc(NC(=O)C[C@H]2C(=O)N(C3CCCCC3)C[C@@H]2C)cc1,2,0,1,-3,1,-1
CCOc1cc2c(cc1/C=C/c1noc(C)c1[N+](=O)[O-])OC(C)C2 (centres undefined),11,3,12,9,14,-1
O=C(CSc1nnc(Cc2ccccc2)o1)c1cc(F)ccc1F,-6,21*,-1,3,0,6
OC(c1ccco1)c1nc(-c2ccc(F)c(Cl)c2)cs1 (centres undefined),-4,-1,1,-3,3,0
CCC1Oc2ccccc2N(CC(=O)NCc2ccco2)C1=O (centres undefined),-1,6,-4,1,2,0
Cn1cc(CN2CCC(n3nccc3NC(=O)CCOc3ccccc3)CC2)cn1,-10,-8,-4,29*,1,-4
Cc1ccc(OCCCCn2ccnc2C)c(C)c1,-7,-17,-12,7,13,-8
CCC1=NN(C(=O)c2ccc(Br)cc2)C(O)(c2ccc(C)cc2)C1 (centres undefined),-16,-4,-2,-5,0,22*
CCN(C(=O)c1ccc(=O)[nH]c1)c1c(N)n(Cc2ccccc2)c(=O)[nH]c1=O,5,0,0,15,1,22*
Cc1ccc(CN2CCN(C/C(Cl)=C/c3ccccc3)CC2CCO)o1 (centres undefined),-5,2,-4,-4,5,-5
O=C1CC(=O)CC(c2ccccc2)C1,-2,-2,2,-3,1,-2
Cc1cccc(OCc2nnc3n2CCCCC3)c1,7,36*,3,31*,1,4
CN(Cc1ccc(F)cc1)C(=O)c1cc(COc2ccc(-n3cncn3)cc2)on1,9,-20,1,11,15,-10
COc1ccc(Cn2c(O)c(C=Nc3ccccc3C(=O)O)c3ccccc3c2=O)cc1,-18,13,3,-3,-2,16
CCN(CC)S(=O)(=O)c1ccc(OCCNS(C)(=O)=O)cc1,-3,-15,-1,29*,2,-7
O=C(NC1CCSC1)c1cccc(Cl)c1 (centres undefined),1,15,4,-7,1,-1
O=C(Nc1ccc(Cl)cc1F)C1CC1,-7,-3,-3,10,0,7
S=C(NCCc1ccccc1)N1CCCC1,-1,8,-5,3,1,-11
O=C1NC[C@@H](Cc2cccc3ccccc23)N(CC2CCCCC2)C1=O,-1,22*,2,-17,1,7
O=c1[nH]c2ccccc2nc1/C=C(\O)c1cccs1,6,-16,31*,14,12,-7
Cc1c(NC(=O)c2cc3ccccc3o2)cccc1-n1cnnn1,-6,-4,1,0,5,1
O=C(O)c1ccccc1-c1c2cc(I)c(=O)c(I)c-2oc2c(I)c(O)c(I)cc12,57*,-20,107*,38*,254*,-19
COc1ccccc1CNc1ncnc2sccc12,1,-13,5,27*,13,-5
Cc1cccc(CCNC(=O)Cn2ncc3c([nH]c4ccccc43)c2=O)c1,8,0,-6,-7,1,6
SMILES,CHRM4 antagonist,CHRM5 PAM,M5 ag,M5 antag,CHRM4 agonist,M4 PAM
CCN(CC)CCC(O)(c1ccccc1)C1CCCCC1 (centres undefined),85*,-33,-22,89*,0,-16
Cc1ccc2c(c1)C(c1ccc(F)cc1)N(C(=O)c1ccccc1Br)CC(=O)N2 (centres undefined),66*,-3,1,2,14,-18
COC(=O)c1ccc(NC(=S)NC2CCCCC2C)cc1 (centres undefined),-5,-19,8,29*,12,-9
Cc1ccc(NC(=O)c2cc(S(=O)(=O)N3CCCCC3)c[nH]2)cc1Cl,-6,-4,2,1,2,2
COc1ccc(-c2cc(-c3nc4ccccn4c3NCc3ccccc3)ccc2OC)cc1,84*,-38,0,48*,26,-16
C=CCC[C@H](Cc1ccc(F)cc1)C(=O)OC[C@H](Cc1c[nH]c2ccccc12)NC(=O)[C@H](CC=C)CC(=O)NCCO,30*,-16,2,13,18,0
C=CCNC(=O)CN1C2CCCC1CC(NC(=O)c1ccccc1C)C2 (centres undefined),3,0,-1,0,1,10
O=C1NC[C@H](c2ccccc2)OC(=O)[C@@H](Cc2ccc(F)cc2)CC/C=C/C[C@H]1CC(=O)N(CCO)Cc1ccccc1,20,-39,5,21,26,-12
COc1cc(Cl)ccc1OCc1cc(C(=O)N2CCCC(OC)C2)no1 (centres undefined),6,-9,-6,29*,3,-1
CN(C)c1ccc(/C=C/C(=O)c2c(O)c3ccccc3oc2=O)cc1,6,-11,26*,18,6,-13
O=C1OC/C(=C(/O)c2ccc(Cl)cc2)C1=O,-4,4,1,4,1,-2
O=C(CC1OC(=O)c2ccccc21)Nc1cccc(S(=O)(=O)N2CCCCCC2)c1 (centres undefined),-3,-4,-1,8,9,-10
C/C(CC(=O)NCc1ccccc1)=N\NC(=O)c1cnccn1,7,5,-1,-10,2,31*
O=c1ccn([C@@H]2O[C@H](CNCc3cccn3-c3nccs3)[C@@H](O)[C@H]2O)c(=O)[nH]1,5,-2,0,11,1,-1
CCc1nc2ccc(C(=O)Nc3cccc(OC)c3)cn2c1N(CC)CCN(C)C,4,-2,-2,4,0,-2
Nc1nc(N)c(N=O)c(Nc2ccc(Cl)c(Cl)c2)n1,-12,-1,52*,2,19,21
O=c1c(Cl)c(N2CCN(S(=O)(=O)c3ccc(F)cc3)CC2)cnn1-c1cccc(Cl)c1,3,-7,-1,6,0,-2
CCc1c(C)sc(NC(=O)C2CC2c2ccccc2)c1C(N)=O (centres undefined),27*,-1,-3,3,1,5
COc1ccc(CNC2CCCc3ccccc32)cc1OC (centres undefined),-17,-2,-3,-6,2,5
